ChEMBL document CHEMBL1152173, “Synthesis and in vitro evaluation of the antifungal activities of dihydropyrimidinones” (2008)
Values after ≈ are worked out from the molar mass of the structure shown. Active and inactive are the calls of the source. No cut-off for these calls is given here.

Experiments:
Trichoderma koningii [1] = assay: Antifungal activity against Trichoderma koningii assessed as radial growth at 5% after 24 hrs by poison food technique of Flack relative to control; format: functional
Method in brief: (§1)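 Acetone stock added to molten sterilized PDA to final 0.5–7%, plated in 90 mm dishes with compound-free plates as control. Each plate was inoculated with a 9 mm disc from a 4-day-old culture, incubated at 25 ± 1 °C, and colony diameter measured at 24 h intervals. % inhibition = (control − treatment)/control × 100; three replicates averaged.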

Trichoderma hamatum [2] = assay: Antifungal activity against Trichoderma hamatum assessed as radial growth at 7% after 24 hrs by poison food technique of Flack relative to control; format: functional; method in brief: as §1
Aspergillus niger [3] = assay: Antifungal activity against Aspergillus niger assessed as radial growth at 3% after 48 hrs by poison food technique of Flack relative to control; format: functional
Aspergillus niger [4] = assay: Antifungal activity against Aspergillus niger; format: functional
Trichoderma hamatum [5] = assay: Antifungal activity against Trichoderma hamatum assessed as radial growth at 7% after 24 hrs by poison food technique of Flack; format: functional, organism-based
Method in brief: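 Poisoned-food method: acetone stock mixed into molten sterilized potato dextrose agar to final 0.5, 1, 3, 5 or 7%, poured into 90 mm plates. Plates were inoculated with a 9 mm mycelial disc from a 4-day-old pure culture and incubated at 25 ± 1 °C. Colony diameter (mm) was read every 24 h; mean of three replicates.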

Aspergillus niger [6] = assay: Antifungal activity against Aspergillus niger assessed as radial growth at 0.5% after 72 hrs by poison food technique of Flack relative to control; format: functional
Trichoderma hamatum [7] = assay: Antifungal activity against Trichoderma hamatum assessed as radial growth at 0.5% after 72 hrs by poison food technique of Flack relative to control; format: functional
Trichoderma koningii [8] = assay: Antifungal activity against Trichoderma koningii assessed as radial growth at 7% after 72 hrs by poison food technique of Flack relative to control; format: functional; method in brief: as §1
Trichoderma hamatum [9] = assay: Antifungal activity against Trichoderma hamatum assessed as radial growth at 1% after 48 hrs by poison food technique of Flack relative to control; format: functional
Trichoderma hamatum [10] = assay: Antifungal activity against Trichoderma hamatum assessed as radial growth at 5% after 72 hrs by poison food technique of Flack relative to control; format: functional; method in brief: as §1
Trichoderma koningii [11] = assay: Antifungal activity against Trichoderma koningii assessed as radial growth at 0.5% after 72 hrs by poison food technique of Flack relative to control; format: functional; method in brief: as §1
Trichoderma koningii [12] = assay: Antifungal activity against Trichoderma koningii assessed as radial growth at 5% after 48 hrs by poison food technique of Flack relative to control; format: functional; method in brief: as §1
Aspergillus niger [13] = assay: Antifungal activity against Aspergillus niger assessed as radial growth at 1% after 72 hrs by poison food technique of Flack relative to control; format: functional
Aspergillus niger [14] = assay: Antifungal activity against Aspergillus niger assessed as radial growth at 7% after 24 hrs by poison food technique of Flack relative to control; format: functional
Trichoderma koningii [15] = assay: Antifungal activity against Trichoderma koningii assessed as radial growth at 0.5% after 24 hrs by poison food technique of Flack relative to control; format: functional; method in brief: as §1
Aspergillus niger [16] = assay: Antifungal activity against Aspergillus niger assessed as radial growth at 5% after 24 hrs by poison food technique of Flack relative to control; format: functional
Trichoderma hamatum [17] = assay: Antifungal activity against Trichoderma hamatum assessed as radial growth at 3% after 48 hrs by poison food technique of Flack relative to control; format: functional
Trichoderma koningii [18] = assay: Antifungal activity against Trichoderma koningii assessed as radial growth at 7% after 48 hrs by poison food technique of Flack relative to control; format: functional; method in brief: as §1
Aspergillus niger [19] = assay: Antifungal activity against Aspergillus niger assessed as radial growth at 7% after 48 hrs by poison food technique of Flack relative to control; format: functional
Trichoderma hamatum [20] = assay: Antifungal activity against Trichoderma hamatum; format: functional
Trichoderma koningii [21] = assay: Antifungal activity against Trichoderma koningii assessed as radial growth at 5% after 72 hrs by poison food technique of Flack relative to control; format: functional; method in brief: as §1
Trichoderma hamatum [22] = assay: Antifungal activity against Trichoderma hamatum assessed as radial growth at 5% after 48 hrs by poison food technique of Flack relative to control; format: functional; method in brief: as §1
Trichoderma hamatum [23] = assay: Antifungal activity against Trichoderma hamatum assessed as radial growth at 0.5% after 24 hrs by poison food technique of Flack relative to control; format: functional
Aspergillus niger [24] = assay: Antifungal activity against Aspergillus niger assessed as radial growth at 3% after 72 hrs by poison food technique of Flack relative to control; format: functional
Trichoderma hamatum [25] = assay: Antifungal activity against Trichoderma hamatum assessed as radial growth at 3% after 72 hrs by poison food technique of Flack relative to control; format: functional
Trichoderma koningii [26] = assay: Antifungal activity against Trichoderma koningii assessed as radial growth at 0.5% after 48 hrs by poison food technique of Flack relative to control; format: functional; method in brief: as §1
Trichoderma koningii [27] = assay: Antifungal activity against Trichoderma koningii assessed as radial growth at 1% after 48 hrs by poison food technique of Flack relative to control; format: functional; method in brief: as §1
Trichoderma koningii [28] = assay: Antifungal activity against Trichoderma koningii assessed as radial growth at 3% after 24 hrs by poison food technique of Flack relative to control; format: functional; method in brief: as §1
Trichoderma koningii [29] = assay: Antifungal activity against Trichoderma koningii assessed as radial growth at 3% after 48 hrs by poison food technique of Flack relative to control; format: functional; method in brief: as §1
Trichoderma hamatum [30] = assay: Antifungal activity against Trichoderma hamatum assessed as radial growth at 3% after 24 hrs by poison food technique of Flack relative to control; format: functional
Trichoderma hamatum [31] = assay: Antifungal activity against Trichoderma hamatum assessed as radial growth at 1% after 72 hrs by poison food technique of Flack relative to control; format: functional
Aspergillus niger [32] = assay: Antifungal activity against Aspergillus niger assessed as radial growth at 1% after 48 hrs by poison food technique of Flack relative to control; format: functional
Trichoderma koningii [33] = assay: Antifungal activity against Trichoderma koningii assessed as radial growth at 7% after 24 hrs by poison food technique of Flack relative to control; format: functional; method in brief: as §1
Aspergillus niger [34] = assay: Antifungal activity against Aspergillus niger assessed as radial growth at 5% after 72 hrs by poison food technique of Flack relative to control; format: functional
Aspergillus niger [35] = assay: Antifungal activity against Aspergillus niger assessed as radial growth at 0.5% after 48 hrs by poison food technique of Flack relative to control; format: functional
Trichoderma hamatum [36] = assay: Antifungal activity against Trichoderma hamatum assessed as radial growth at 7% after 48 hrs by poison food technique of Flack relative to control; format: functional; method in brief: as §1
Trichoderma hamatum [37] = assay: Antifungal activity against Trichoderma hamatum assessed as radial growth at 0.5% after 48 hrs by poison food technique of Flack relative to control; format: functional
Trichoderma koningii [38] = assay: Antifungal activity against Trichoderma koningii assessed as radial growth at 3% after 72 hrs by poison food technique of Flack relative to control; format: functional; method in brief: as §1
Aspergillus niger [39] = assay: Antifungal activity against Aspergillus niger assessed as radial growth at 3% after 24 hrs by poison food technique of Flack relative to control; format: functional
Aspergillus niger [40] = assay: Antifungal activity against Aspergillus niger assessed as radial growth at 1% after 24 hrs by poison food technique of Flack relative to control; format: functional
Trichoderma hamatum [41] = assay: Antifungal activity against Trichoderma hamatum assessed as radial growth at 7% after 72 hrs by poison food technique of Flack relative to control; format: functional; method in brief: as §1
Aspergillus niger [42] = assay: Antifungal activity against Aspergillus niger assessed as radial growth at 5% after 48 hrs by poison food technique of Flack relative to control; format: functional
Trichoderma hamatum [43] = assay: Antifungal activity against Trichoderma hamatum assessed as radial growth at 1% after 24 hrs by poison food technique of Flack relative to control; format: functional
Trichoderma koningii [44] = assay: Antifungal activity against Trichoderma koningii assessed as radial growth at 1% after 72 hrs by poison food technique of Flack relative to control; format: functional; method in brief: as §1

Structure (SMILES): CCOC(=O)C1=C(C)NC(=O)NC1c1ccccc1 (stereo not drawn)
- inhibition (INH) (Trichoderma koningii [1]): 100%
- inhibition (INH) (Trichoderma hamatum [2]): 100%
- inhibition (INH) (Aspergillus niger [3]): 52.83%
- MIC (Aspergillus niger [4]): 0.025 µg/mL (≈ 0.096 µM)
- Activity (Trichoderma hamatum [5]): Active
- inhibition (INH) (Aspergillus niger [6]): 0%
- inhibition (INH) (Trichoderma hamatum [7]): 2.46%
- inhibition (INH) (Trichoderma koningii [8]): 95.52%
- inhibition (INH) (Trichoderma hamatum [9]): 21.94%
- inhibition (INH) (Trichoderma hamatum [10]): 93.2%
- inhibition (INH) (Trichoderma koningii [11]): 1.59%
- inhibition (INH) (Trichoderma koningii [12]): 100%
- inhibition (INH) (Aspergillus niger [13]): 0%
- inhibition (INH) (Aspergillus niger [14]): 100%
- inhibition (INH) (Trichoderma koningii [15]): 5.66%
- inhibition (INH) (Aspergillus niger [16]): 84.72%
- inhibition (INH) (Trichoderma hamatum [17]): 72.02%
- inhibition (INH) (Trichoderma koningii [18]): 100%
- inhibition (INH) (Aspergillus niger [19]): 79.36%
- MIC (Trichoderma hamatum [20]): 0.025 µg/mL (≈ 0.096 µM)
- inhibition (INH) (Trichoderma koningii [21]): 91.53%
- inhibition (INH) (Trichoderma hamatum [22]): 96.89%
- inhibition (INH) (Trichoderma hamatum [23]): 11.32%
- inhibition (INH) (Aspergillus niger [24]): 54.34%
- inhibition (INH) (Trichoderma hamatum [25]): 63.38%
- inhibition (INH) (Trichoderma koningii [26]): 18.25%
- inhibition (INH) (Trichoderma koningii [27]): 20.63%
- inhibition (INH) (Trichoderma koningii [28]): 100%
- inhibition (INH) (Trichoderma koningii [29]): 62.31%
- inhibition (INH) (Trichoderma hamatum [30]): 82.12%
- inhibition (INH) (Trichoderma hamatum [31]): 12.34%
- inhibition (INH) (Aspergillus niger [32]): 0%
- inhibition (INH) (Trichoderma koningii [33]): 100%
- inhibition (INH) (Aspergillus niger [34]): 73.29%
- inhibition (INH) (Aspergillus niger [35]): 0%
- inhibition (INH) (Trichoderma hamatum [36]): 100%
- inhibition (INH) (Trichoderma hamatum [37]): 32.99%
- inhibition (INH) (Trichoderma koningii [38]): 70.18%
- inhibition (INH) (Aspergillus niger [39]): 69.44%
- inhibition (INH) (Aspergillus niger [40]): 30.55%
- inhibition (INH) (Trichoderma hamatum [41]): 100%
- inhibition (INH) (Aspergillus niger [42]): 81.17%
- inhibition (INH) (Trichoderma hamatum [43]): 24.96%
- inhibition (INH) (Trichoderma koningii [44]): 10.86%

Structure (SMILES): CCOC(=O)C1=C(C)NC(=O)NC1c1ccc(N(C)C)cc1 (stereo not drawn)
- inhibition (INH) (Trichoderma koningii [1]): 100%
- inhibition (INH) (Trichoderma hamatum [2]): 100%
- inhibition (INH) (Aspergillus niger [3]): 75%
- MIC (Aspergillus niger [4]): 0.35 µg/mL (≈ 1.15 µM)
- Activity (Trichoderma hamatum [5]): Active
- inhibition (INH) (Aspergillus niger [6]): 35.69%
- inhibition (INH) (Trichoderma hamatum [7]): 0%
- inhibition (INH) (Trichoderma koningii [8]): 80%
- inhibition (INH) (Trichoderma hamatum [9]): 0%
- inhibition (INH) (Trichoderma hamatum [10]): 86.83%
- inhibition (INH) (Trichoderma koningii [11]): 45.53%
- inhibition (INH) (Trichoderma koningii [12]): 87.09%
- inhibition (INH) (Aspergillus niger [13]): 46.4%
- inhibition (INH) (Aspergillus niger [14]): 100%
- inhibition (INH) (Trichoderma koningii [15]): 4%
- inhibition (INH) (Aspergillus niger [16]): 100%
- inhibition (INH) (Trichoderma hamatum [17]): 75.31%
- inhibition (INH) (Trichoderma koningii [18]): 87.09%
- inhibition (INH) (Aspergillus niger [19]): 100%
- MIC (Trichoderma hamatum [20]): 0.025 µg/mL (≈ 0.0824 µM)
- inhibition (INH) (Trichoderma koningii [21]): 79.15%
- inhibition (INH) (Trichoderma hamatum [22]): 93.38%
- inhibition (INH) (Trichoderma hamatum [23]): 0%
- inhibition (INH) (Aspergillus niger [24]): 74.11%
- inhibition (INH) (Trichoderma hamatum [25]): 73.04%
- inhibition (INH) (Trichoderma koningii [26]): 9.67%
- inhibition (INH) (Trichoderma koningii [27]): 48.38%
- inhibition (INH) (Trichoderma koningii [28]): 84%
- inhibition (INH) (Trichoderma koningii [29]): 64.51%
- inhibition (INH) (Trichoderma hamatum [30]): 77.38%
- inhibition (INH) (Trichoderma hamatum [31]): 0%
- inhibition (INH) (Aspergillus niger [32]): 47.25%
- inhibition (INH) (Trichoderma koningii [33]): 100%
- inhibition (INH) (Aspergillus niger [34]): 88.42%
- inhibition (INH) (Aspergillus niger [35]): 41.66%
- inhibition (INH) (Trichoderma hamatum [36]): 96.38%
- inhibition (INH) (Trichoderma hamatum [37]): 0%
- inhibition (INH) (Trichoderma koningii [38]): 59.58%
- inhibition (INH) (Aspergillus niger [39]): 100%
- inhibition (INH) (Aspergillus niger [40]): 42.85%
- inhibition (INH) (Trichoderma hamatum [41]): 93.82%
- inhibition (INH) (Aspergillus niger [42]): 87.5%
- inhibition (INH) (Trichoderma hamatum [43]): 0%
- inhibition (INH) (Trichoderma koningii [44]): 48.29%
